A selection: hits, their analogues and other compounds. The true share with any hit is near 1.9%.
NPY-Y1 PAM-ag – potentiates or activates human NPY-Y1 receptor; P25929; NPY-Y1 expressing cells, potentiator/agonist activation; activation, % at 3.6 µM; 0.37% of 220,000 active; in the data active means activation above about 33%, passing the limit was not always enough;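 further: cells stimulated with NPY at EC10 then isoproterenol at EC100; 0% = low agonist plus stimulus and 100% = saturating agonist plus stimulus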
Target sequence (P25929 whole entry, looked up): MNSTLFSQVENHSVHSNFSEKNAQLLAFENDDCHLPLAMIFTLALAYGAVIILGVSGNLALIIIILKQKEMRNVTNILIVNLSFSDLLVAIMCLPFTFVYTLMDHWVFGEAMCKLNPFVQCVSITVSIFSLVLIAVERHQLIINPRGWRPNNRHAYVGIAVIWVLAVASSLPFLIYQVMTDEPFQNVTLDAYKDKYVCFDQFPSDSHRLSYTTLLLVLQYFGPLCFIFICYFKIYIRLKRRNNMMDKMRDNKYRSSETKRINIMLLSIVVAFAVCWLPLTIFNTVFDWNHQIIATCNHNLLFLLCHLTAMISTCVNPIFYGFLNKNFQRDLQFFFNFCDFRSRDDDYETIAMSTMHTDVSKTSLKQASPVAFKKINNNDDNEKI
NPY-Y2 PAM-ag – potentiators or agonists of human neuropeptide Y receptor Y2; cells expressing NPY-Y2, potentiator/agonist read-out; activation, % at 3.6 µM; 0.45% of 220,000 active; AID 1359; in the data active means activation above about 27%;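 further: cells stimulated with NPY near EC25 plus isoproterenol at EC100; 0% = vehicle plus submaximal agonist and 100% = vehicle plus saturating agonist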
NPY-Y1 antag – blocks the human neuropeptide Y Y1 receptor; P25929; HEK293-CNG Y1 cells, membrane potential fluorescence; NPY at EC95, then isoproterenol; inhibition, % at 3.6 µM; 1% of 200,000 active; AID 1040;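 active means inhibition above the campaign mean inhibition of all tested compounds plus 3 SD, cut at about 20% in these data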;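 further: 0% = DMSO wells given NPY plus isoproterenol and 100% = isoproterenol alone without NPY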
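Material: HEK293 cells co-expressing NPY Y1 receptor and cyclic-nucleotide gated channel. Timing: compound incubation 1 h at room temperature, readout 45 min post-stimulation. Signal: fluorescence, membrane potential probe.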
NPY Y2 blocker – antagonists of human neuropeptide Y receptor Y2; P49146; NPY-Y2 expressing cells, antagonist mode; inhibition, % at 2.7 µM; 0.99% of 140,000 active;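 further: 0% = vehicle with agonist challenge and 100% = reference antagonist with challenge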
NPY1 antag conf – confirmation of human neuropeptide Y receptor Y1 antagonists; shares compounds with NPY-Y1 antag; 21% of 1,200 active; HEK293-CNG NPY-Y1, membrane potential fluorescence, cAMP; NPY challenge against isoproterenol-raised cAMP; AID 1254; inhibition, % at 3.6 µM; in the data active means inhibition above about 20%;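 further: 0% = vehicle with agonist plus stimulus and 100% = stimulus alone without agonist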
NPY-Y2 antag ct – human NPY-Y2 antagonism in NPY-Y1 counter-screen. shares compounds with NPY-Y1 antag. 28% of 1,200 active. HEK293 NPY-Y2 CNG membrane potential fluorescence; cells given NPY, then isoproterenol. inhibition, % at 3.6 µM;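 further: 0% = DMSO with agonist challenge and 100% = reference antagonist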
Active calls of the source: *; · = no result given; ! = not confirmed by another sample. Unless noted, no stated cut-off is given here; in the data, active means inhibition above about 17%; inactive means the rest.

SMILES	NPY-Y1 PAM-ag	NPY-Y2 PAM-ag	NPY-Y1 antag	NPY Y2 blocker	NPY1 antag conf	NPY-Y2 antag ct
CCC(C)(C(=O)NC1CCCCC1)N(Cc1ccco1)C(=O)Cc1cccs1 (centres undefined)	-35.8	-42.6	71.7*	11.7	37.6*	13.7
C=CCNC(=O)/C(C#N)=C/c1c(C)nn(-c2ccccc2)c1Cl	7.2	1.9	-1.0	6.3	·	·
Nc1ccn([C@@H]2O[C@H](CO)[C@@H](O)C2O)c(=O)n1 (some centres undefined)	-4.1	8.8	2.7	·	·	·
CC(=O)c1sccc1NC(=O)c1ccccc1C(=O)O	-26.8	-22.5	·	·	·	·
Cc1ccc(Nc2c(-c3ccc(N4CCOCC4)cc3)nc3ncccn23)cc1C	-34.9	9.1	-0.5	-2.0	·	·
COC(=O)[C@@]1(Cc2ccc(OC)cc2)[C@H]2c3cc(C(=O)N(C)C)n(Cc4ccc(OC(F)(F)F)cc4)c3C[C@H]2CN1C(=O)c1ccccc1	3.4	8.7	35.1*	16.0	14.3	6.4
CC(C)c1ccc(-n2c(-c3ccccc3)c[n+]3c2CCc2ccccc2-3)cc1	-75.2	-21.3	115.5*	·	112.0*	76.7*
Cc1ccc(C)c(Cn2c(CO)nc3ccccc32)c1	-25.7	-38.8	20.6*	6.8	9.2	9.2
CCc1ncc(C(=O)c2ccc(OC)cc2)n1C	-14.3	-0.5	28.6*	-1.8	-0.3	0.1
CCc1nc(NC(C)(C)C)c2cnn(-c3ccccc3)c2n1	27.4	0.7	·	·	·	·
Cc1ccnc(N2CCN(C(=O)CSc3nc4ccccc4nc3N3CCC(C)CC3)CC2)c1	-1.2	-7.8	23.8*	·	9.7	8.3
CC1(C)[C@H]2CC[C@]1(C)[C@@H](OC(=O)C[N+]1(C)CCOCC1)C2	17.3	17.4	·	·	·	·
CC1=CC(C)(C)N(S(=O)(=O)c2ccc(C)cc2)c2cc(C)ccc21	-32.4	9.1	13.3	16.5	·	·
Cc1ccc(C)c(N2CCN(C(=O)C34CC5CC(C3)CC(n3nnc(C)n3)(C5)C4)CC2)c1	-10.6	6.9	·	·	·	·
COc1ccc(C2=NOC(C(=O)NCc3ccc(F)cc3)C2)cc1OC (centres undefined)	-12.0	-12.5	32.7*	8.7	6.7	16.1
COc1cc(/C=C2\SC(=Nc3ccc(O)cc3)NC2=O)cc(OC)c1O	9.5	-2.4	8.1	·	·	·
OCCC1CN(CC(c2ccccc2)c2ccccc2)CCN1C1CCCC1 (centres undefined)	1.2	-19.0	23.0*	·	12.4	9.8
COc1ccccc1-n1c(-c2ccccc2)c[n+]2c1CCc1ccccc1-2	-66.5	14.0	33.3*	·	20.5*!	13.7
CC1(C)CC(N2CCN(c3ccccc3)CC2)=CC(=[N+]2CCCC2)C1	1.9	16.9	3.6	3.4	·	·
COc1ccc(N(C(=O)C2CCCCC2)S(=O)(=O)c2cccc3cccnc23)cc1	-1.7	-7.4	31.1*	·	21.4*	6.9
NNC(=O)CCN(Cc1ccco1)S(=O)(=O)c1ccc(Cl)cc1	-11.1	-6.6	·	·	·	·
COCC(=O)N1CCCC(C(=O)c2ccc(-c3ccccc3)c(F)c2)C1 (centres undefined)	-18.8	-29.6	-0.4	·	·	·
COC(=O)c1ccsc1NC(=O)CN1CCN(Cc2ccc3c(c2)OCO3)CC1	-2.6	-17.0	7.6	8.1	·	·
CC1(C)CC(N2CCCC2)=CC(=[N+]2CCCCCC2)C1	-24.6	3.3	26.4*	·	22.8*	11.5
O=C(COc1ccc(Cl)cc1)NCc1nnc(SCC(=O)Nc2ccc(F)cc2F)o1	13.9	-0.4	-0.5	·	·	·
O=c1[nH]c(CSc2nnc(-c3ccccc3)n2C2CCCCC2)nc2ccccc12	-3.8	10.4	29.9*	0.4	-2.2	0.5
COc1ccc(/C=N/NC(=O)c2nc(-c3ccccc3)cc(-c3ccccc3)n2)cc1O	-19.2	-28.6	8.7	11.2	·	·
O=C(/C=C/c1ccco1)Nc1ccc2nc3n(c(=O)c2c1)CCCC3	-9.0	-19.3	-2.3	·	·	·
CCc1c(C)sc(NC(=O)c2cccs2)c1C(=O)OC(C)C	-19.0	-16.0	20.4*	3.6	10.0	18.4*
CCOC(=O)c1cnc(SCCc2ccccc2)nc1N	-1.6	-19.1	20.8*	7.5	8.2	6.6

Screening data (PubChem BioAssay)
